Source: publication PMC9043576 (RSC Advances, 2021)
Entries after “also recorded” stand apart in the source; their conditions may differ.

Key:
[1] = target: DPP-4 (Homo sapiens, UniProt P27487); test: biochemical; format: biochemical; conditions: for DPP-4 suppression activity (in words): human recombinant DPP-4; for IC50: Experimental PIC50, pIC50 = −log IC50, QSAR training set
[2] = tested on: high-fat diet-fed/streptozotocin (HFD/STZ) induced T2DM male albino mice; test: Acute hypoglycemic activity, intraperitoneal glucose tolerance test; format: in vivo; conditions: IPGTT, diabetic mice, mean ±SD; for Blood glucose level (1 h): single dose 10 mg kg^−1, 1 h; for Blood glucose level (2 h): single dose 10 mg kg^−1, 2 h; for Blood glucose level (3 h): single dose 10 mg kg^−1, 3 h; for Blood glucose level (6 h): single dose 10 mg kg^−1, 6 h
Outline: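 Diabetic male albino mice (high-fat diet-fed/streptozotocin-induced T2DM) received a single 10 mg kg−1 dose of test compound; the IPGTT was then run. Blood glucose (mg dl−1) was read at 1, 2, 3 and 6 h. The groups were normal control, untreated STZ-diabetic control and treated animals, with n = 4 per group. Values are mean ±SD.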

[3] = target: DPP-8 (Homo sapiens, UniProt Q6V1X1); test: In vitro DPP-8 selectivity assay, fluorescence-based; format: biochemical
[4] = tested on: normal hTERT-RPE1 cell line; test: Cytotoxicity bioassay; format: cell-based; conditions: MTT
[5] = target: DPP-9 (Homo sapiens, UniProt Q86TI2); test: In vitro DPP-9 selectivity assay, fluorescence-based; format: biochemical
DPP-9, sequence (Q86TI2 whole entry): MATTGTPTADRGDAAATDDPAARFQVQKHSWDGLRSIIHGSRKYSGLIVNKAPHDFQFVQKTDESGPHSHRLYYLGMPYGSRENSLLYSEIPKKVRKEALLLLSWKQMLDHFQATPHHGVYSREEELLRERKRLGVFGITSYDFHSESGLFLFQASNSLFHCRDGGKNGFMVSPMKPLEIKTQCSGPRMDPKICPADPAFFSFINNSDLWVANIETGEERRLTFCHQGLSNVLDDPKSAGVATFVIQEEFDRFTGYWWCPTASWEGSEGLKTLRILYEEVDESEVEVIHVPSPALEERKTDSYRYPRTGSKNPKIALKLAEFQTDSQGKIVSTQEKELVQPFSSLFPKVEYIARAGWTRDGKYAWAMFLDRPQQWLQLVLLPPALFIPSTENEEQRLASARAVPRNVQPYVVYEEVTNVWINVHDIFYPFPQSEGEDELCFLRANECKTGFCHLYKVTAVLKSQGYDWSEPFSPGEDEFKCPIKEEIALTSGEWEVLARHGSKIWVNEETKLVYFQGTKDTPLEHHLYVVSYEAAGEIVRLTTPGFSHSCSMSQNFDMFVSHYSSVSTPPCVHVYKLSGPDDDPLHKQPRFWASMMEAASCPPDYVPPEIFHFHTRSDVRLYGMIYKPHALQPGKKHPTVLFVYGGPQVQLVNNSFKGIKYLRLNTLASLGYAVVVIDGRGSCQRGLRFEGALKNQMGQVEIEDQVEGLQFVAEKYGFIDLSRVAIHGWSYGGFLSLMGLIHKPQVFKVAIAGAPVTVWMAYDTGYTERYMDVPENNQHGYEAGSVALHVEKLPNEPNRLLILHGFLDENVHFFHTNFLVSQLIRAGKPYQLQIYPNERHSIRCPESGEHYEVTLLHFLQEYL

DPP-4, sequence (P27487 whole entry): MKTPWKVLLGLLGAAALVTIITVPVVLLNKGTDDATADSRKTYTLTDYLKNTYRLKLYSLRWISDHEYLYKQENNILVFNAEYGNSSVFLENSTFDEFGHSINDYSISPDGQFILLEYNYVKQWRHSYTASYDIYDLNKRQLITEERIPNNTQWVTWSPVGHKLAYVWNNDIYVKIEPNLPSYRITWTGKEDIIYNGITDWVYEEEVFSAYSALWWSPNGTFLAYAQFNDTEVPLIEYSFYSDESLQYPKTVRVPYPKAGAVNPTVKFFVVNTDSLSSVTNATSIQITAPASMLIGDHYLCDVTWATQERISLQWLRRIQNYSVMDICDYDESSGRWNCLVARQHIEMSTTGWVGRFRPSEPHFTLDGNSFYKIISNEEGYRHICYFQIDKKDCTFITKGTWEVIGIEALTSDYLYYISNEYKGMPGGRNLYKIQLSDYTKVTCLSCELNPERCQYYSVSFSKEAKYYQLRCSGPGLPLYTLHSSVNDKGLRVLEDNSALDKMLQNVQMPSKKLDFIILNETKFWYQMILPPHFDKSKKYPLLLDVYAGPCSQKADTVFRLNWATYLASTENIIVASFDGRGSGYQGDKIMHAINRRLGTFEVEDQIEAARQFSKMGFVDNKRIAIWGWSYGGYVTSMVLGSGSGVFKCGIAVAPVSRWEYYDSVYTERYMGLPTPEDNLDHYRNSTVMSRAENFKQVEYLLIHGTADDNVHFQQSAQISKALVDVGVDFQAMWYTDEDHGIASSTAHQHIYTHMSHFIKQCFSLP
DPP-8, sequence (Q6V1X1 whole entry): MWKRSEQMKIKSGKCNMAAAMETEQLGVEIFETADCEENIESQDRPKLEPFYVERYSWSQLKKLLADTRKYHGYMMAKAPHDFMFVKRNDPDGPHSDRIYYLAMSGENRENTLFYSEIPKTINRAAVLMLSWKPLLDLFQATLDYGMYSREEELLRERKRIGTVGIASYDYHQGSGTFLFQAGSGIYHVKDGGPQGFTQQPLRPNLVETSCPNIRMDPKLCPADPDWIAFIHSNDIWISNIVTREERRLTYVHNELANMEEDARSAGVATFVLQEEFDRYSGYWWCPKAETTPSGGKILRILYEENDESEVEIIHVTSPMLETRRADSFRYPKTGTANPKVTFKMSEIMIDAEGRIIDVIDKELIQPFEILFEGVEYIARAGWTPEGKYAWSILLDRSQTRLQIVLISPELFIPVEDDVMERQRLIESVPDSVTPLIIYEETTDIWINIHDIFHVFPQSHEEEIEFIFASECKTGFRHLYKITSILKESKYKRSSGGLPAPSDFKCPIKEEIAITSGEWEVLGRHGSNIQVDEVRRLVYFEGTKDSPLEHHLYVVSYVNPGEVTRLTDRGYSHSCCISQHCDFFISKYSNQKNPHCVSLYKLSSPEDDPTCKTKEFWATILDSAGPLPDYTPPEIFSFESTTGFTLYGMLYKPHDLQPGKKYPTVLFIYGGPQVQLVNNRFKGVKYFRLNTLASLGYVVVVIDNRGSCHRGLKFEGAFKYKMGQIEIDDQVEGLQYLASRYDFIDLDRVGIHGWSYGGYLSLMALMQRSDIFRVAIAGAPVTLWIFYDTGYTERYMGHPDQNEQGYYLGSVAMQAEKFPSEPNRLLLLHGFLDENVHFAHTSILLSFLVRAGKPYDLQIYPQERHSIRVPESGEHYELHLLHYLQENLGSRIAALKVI

SMILES	DPP-4 suppression activity (in words) [1]	Blood glucose level (1 h) [2]	Blood glucose level (2 h) [2]	Blood glucose level (3 h) [2]	Blood glucose level (6 h) [2]	IC50 [1]	folds more potent DPP-4 inhibitory effect than Linagliptin [1]	IC50 [3]	selectivity towards DPP-4 inhibition over DPP-8/9 ([3]; DPP-4 versus DPP-8/9)	Inhibition% of normal hTERT-RPE1 cells [4]	IC50 [5]
Cn1c(=O)c(=O)n(C)c2cc(S(=O)(=O)Nc3nccs3)ccc21 [Compound 6a, 1,4-Dimethyl-2,3-dioxo-N-(thiazol-2-yl)-1,2,3,4-tetrahydroquinoxaline-6-sulfonamide]	inactive; also recorded: completely lost										
CC(=O)c1ccc(NS(=O)(=O)c2ccc3c(c2)n(C)c(=O)c(=O)n3C)cc1 [Compound 6b, N-(4-Acetylphenyl)-1,4-dimethyl-2,3-dioxo-1,2,3,4-tetrahydroquinoxaline-6-sulfonamide]		235.64 ± 4.25 mg/dL	127.33 ± 7.15 mg/dL	95.67 ± 6.21 mg/dL	96.24 ± 4.29 mg/dL						
Cn1c(=O)c(=O)n(C)c2cc(S(=O)(=O)Nc3ccc(C(=O)O)cc3)ccc21 [Compound 6c, 4-(1,4-Dimethyl-2,3-dioxo-1,2,3,4-tetrahydroquinoxaline-6-sulfonamido)benzoic acid]		220.59 ± 5.12 mg/dL	125.31 ± 3.47 mg/dL	90.68 ± 3.45 mg/dL	90.06 ± 7.25 mg/dL						
Cn1c(=O)c(=O)n(C)c2cc(S(=O)(=O)Nc3ccc(F)cc3)ccc21 [Compound 6d, N-(4-Fluorophenyl)-1,4-dimethyl-2,3-dioxo-1,2,3,4-tetrahydroquinoxaline-6-sulfonamide]		226.33 ± 6.34 mg/dL	120.08 ± 4.11 mg/dL	99.33 ± 1.29 mg/dL	93.33 ± 6.11 mg/dL						
Cn1c(=O)c(=O)n(C)c2cc(S(=O)(=O)Nc3ccc(Br)cc3)ccc21 [Compound 6e, N-(4-Bromophenyl)-1,4-dimethyl-2,3-dioxo-1,2,3,4-tetrahydroquinoxaline-6-sulfonamide]		222.09 ± 4.85 mg/dL	125.04 ± 3.26 mg/dL	95.28 ± 4.55 mg/dL	92.17 ± 8.45 mg/dL	0.724 nM					
Cn1c(=O)c(=O)n(C)c2cc(S(=O)(=O)Nc3ccccc3S)ccc21 [Compound 6f, N-(2-Mercaptophenyl)-1,4-dimethyl-2,3-dioxo-1,2,3,4-tetrahydroquinoxaline-6-sulfonamide]		218.00 ± 4.26 mg/dL	118.07 ± 8.21 mg/dL	97.09 ± 6.39 mg/dL	93.25 ± 7.49 mg/dL						
Cn1c(=O)c(=O)n(C)c2cc(S(=O)(=O)Nc3ccc(S(N)(=O)=O)cc3)ccc21 [Compound 7a, 1,4-Dimethyl-2,3-dioxo-N-(4-sulfamoylphenyl)-1,2,3,4-tetrahydroquinoxaline-6-sulfonamide]		251.29 ± 2.80 mg/dL	138.16 ± 9.23 mg/dL	122.08 ± 3.31 mg/dL	99.25 ± 4.35 mg/dL	0.617 nM	1.2–1.6 folds				
CC(=O)NNS(=O)(=O)c1ccc2c(c1)n(C)c(=O)c(=O)n2C [Compound 9a, N′-Acetyl-1,4-dimethyl-2,3-dioxo-1,2,3,4-tetrahydroquinoxaline-6-sulfonohydrazide]		237.40 ± 3.15 mg/dL	115.11 ± 4.25 mg/dL	97.12 ± 8.37 mg/dL	85.23 ± 1.69 mg/dL			> 100000 nM	> 1000 folds	20%	> 100000 nM
Cn1c(=O)c(=O)n(C)c2cc(S(=O)(=O)NNC(=O)CCl)ccc21 [Compound 9b, N′-(2-Chloroacetyl)-1,4-dimethyl-2,3-dioxo-1,2,3,4-tetrahydroquinoxaline-6-sulfono hydrazide]		223.89 ± 3.85 mg/dL	118.12 ± 5.95 mg/dL	89.12 ± 4.21 mg/dL	85.25 ± 2.12 mg/dL						
Cn1c(=O)c(=O)n(C)c2cc(S(=O)(=O)NNC(=O)c3ccccc3)ccc21 [Compound 9c, N′-Benzoyl-1,4-dimethyl-2,3-dioxo-1,2,3,4-tetrahydroquinoxaline-6-sulfonohydrazide]		235.40 ± 3.85 mg/dL	120.11 ± 2.35 mg/dL	96.68 ± 4.25 mg/dL	80.16 ± 5.01 mg/dL						
Cn1c(=O)c(=O)n(C)c2cc(S(=O)(=O)NNC(=O)NCc3ccccc3)ccc21 [Compound 10b, N-Benzyl-2-((1,4-dimethyl-2,3-dioxo-1,2,3,4-tetrahydroquinoxalin-6-yl)sulfonyl)hydrazine-1-carboxamide]		228.71 ± 3.85 mg/dL	120.09 ± 3.35 mg/dL	90.66 ± 5.35 mg/dL	85.66 ± 4.10 mg/dL						
Cn1c(=O)c(=O)n(C)c2cc(S(=O)(=O)NNC(=O)NC(=O)c3ccccc3)ccc21 [Compound 10c, N-Benzoyl-2-((1,4-dimethyl-2,3-dioxo-1,2,3,4-tetrahydroquinoxalin-6-yl)sulfonyl)hydrazine-1-carboxamide]		225.65 ± 3.85 mg/dL	155.33 ± 2.78 mg/dL	137.34 ± 9.48 mg/dL	104.08 ± 3.35 mg/dL						
Cn1c(=O)c(=O)n(C)c2cc(S(=O)(=O)NNC(=O)Nc3ccc(Cl)cc3)ccc21 [Compound 10d, N-(4-Chlorophenyl)-2-((1,4-dimethyl-2,3-dioxo-1,2,3,4-tetrahydroquinoxalin-6-yl)sulfonyl)hydrazine-1-carboxamide]	inactive; also recorded: completely lost the activity										
Cn1c(=O)c(=O)n(C)c2cc(S(=O)(=O)NNC(=S)NC3CCCCC3)ccc21 [Compound 10f, N-Cyclohexyl-2-((1,4-dimethyl-2,3-dioxo-1,2,3,4-tetrahydroquinoxalin-6-yl)sulfonyl)hydrazine-1-carbothioamide]		237.33 ± 3.85 mg/dL	127.33 ± 4.23 mg/dL	100.06 ± 6.29 mg/dL	89.66 ± 2.27 mg/dL						
COc1ccc(NC(=S)NNS(=O)(=O)c2ccc3c(c2)n(C)c(=O)c(=O)n3C)cc1 [Compound 10h, 2-((1,4-Dimethyl-2,3-dioxo-1,2,3,4-tetrahydroquinoxalin-6-yl)sulfonyl)-N-(4-methoxyphenyl)hydrazine-1-carbothioamide]	inactive; also recorded: completely lost the activity										
CC#CCn1c(N2CCC[C@@H](N)C2)nc2c1c(=O)n(Cc1nc(C)c3ccccc3n1)c(=O)n2C [Linagliptin, reference compound]		220.01 ± 3.85 mg/dL	120.89 ± 1.76 mg/dL	85.11 ± 2.39 mg/dL	85.00 ± 5.15 mg/dL						
